High-throughput results (PubChem BioAssay)
Wnt bcat act: activates Wnt/beta-catenin signaling in a reporter cell assay | activator, plate reader | activation, % at 9.35 µM | actives 1.2% (n = 300,000) | AID 743398; in the data active = activation above about 30%, passing the limit was not always enough; inconclusive = no clear call, values can overlap the other calls;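 also: 0% = neutral control wells and 100% = positive control wells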
XiGFP reactiv: reactivates the inactive X chromosome in mouse fibroblasts; XiGFP mouse fibroblasts, % GFP-positive cells imaging, 3 d; cells co-treated with 5-aza-dC sensitizer; scaled so ellipticine positive control = 100%; activation, % at 7.58 µM; actives 0.055% (n = 360,000); AID 743238;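 active = mean normalized replicate activation at least 10% and every replicate at or above 10%; inconclusive = only one of the two criteria met; inactive = mean below 10% and not all replicates reach 10%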;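 also: 0% = median of on-plate neutral control wells and 100% = ellipticine 6 µM median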
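System: SV40-immortalized XiGFP fibroblast cells, line 68-5-11 / Incubation: 3-day compound exposure, then 15 min fixation at room temperature / Compound: single concentration per compound, delivered by pin transfer / Buffer or medium: DMEM plus 5-aza-dC sensitizer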
esBAF inh: inhibitors of esBAF chromatin remodeling in mouse ES cells | Bmi1-luciferase knock-in reporter, 24 h; 100% = twice the neutral-well signal | reporter increase, % at 12.5 µM | actives 2% (n = 350,000); in the data active = activation above about 40%; inconclusive = no clear call, values can overlap the other calls;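 also: 0% = median of the plate's neutral control wells and 100% = double that signal; a rise in the Bmi1 reporter signal indicates esBAF inhibition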
Vif inh: HIV Vif inhibition. HEK293T cells, Vif self-association by quenched fluorescence, imaging, 24 h. inhibition, % at 7.49 µM. actives 0.35% (n = 340,000). AID 602346; in the data active = inhibition above about 50%, passing the limit was not always enough; inconclusive = no clear call, values can overlap the other calls; inactive = below about 31%
MITF act: activators of MITF-driven TRPM1 promoter activity in SK-MEL-5 cells; SK-MEL-5 TRPM1-promoter luciferase, 24 h; % of positive control, neutral wells = 0; activation, % at 12.5 µM; actives 0.75% (n = 300,000);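 active = mean activation of at least 80% with every replicate also reaching 80%; inconclusive = mean reaches 80% but some replicate falls short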;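 also: 0% = neutral control wells and 100% = parthenolide positive control wells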
Starred values were filed as active, the others as inactive; ? = inconclusive; . = not tested or not shown. Hits are enriched below; roughly 2.6% of the tested compounds scored in any of these assays.

SMILES | Wnt bcat act | XiGFP reactiv | esBAF inh | Vif inh | MITF act
C=CCNc1sc(C(=O)c2ccccc2)c(N)c1C#N | . | . | . | -0.4 | -0.6
COc1ccc(C2=CN(Cc3ccccc3)C(c3ccccc3)CC2=O)cc1 (stereo not drawn) | 19.3 | 0.0 | 19.0 | 1.0 | 99.9*
Cc1ccc(C)c2nc3sc(C(=O)N4CCOCC4)c(N)c3cc12 | 20.3 | 0.0 | . | 4.3 | 44.6
COc1ccc(/C=N/Nc2nc3ccccc3[nH]2)c(OC)c1OC | 4.4 | -0.1 | -16.5 | 0.2 | 9.6
CC(=NC1CCCCC1)c1ccc(O)cc1O | -0.5 | 0.1 | 13.6 | -0.5 | .
Cc1cc(C)cc(C(=O)Nc2nc3ccccc3[nH]2)c1 | 14.1 | 0.3 | 80.0* | -4.1 | 49.1
COc1cc(/C=C/C(=O)OCC(=O)N2CCCc3ccccc32)ccc1O | -6.4 | -0.1 | 5.3 | 67.8* | -6.9
CNC(=O)c1sc(-c2ccc(Cl)cc2)nc1C | 8.1 | . | 67.5* | 7.0 | 39.7
COc1ccc(NC(=O)N(C)C[C@@H]2Oc3ccc(NC(=O)Nc4cccc5ccccc45)cc3CC(=O)N([C@@H](C)CO)C[C@H]2C)cc1 | . | 0.0 | 0.7 | . | .
CNC[C@@H]1Oc2ncccc2C(=O)N(C)C[C@@H]1C | . | 0.4 | . | . | .
CCOc1ccc(/C=N/N(C)c2ccccc2)cc1OC | . | . | 85.6* | . | 108.9*
Cc1nc(SCC(=O)N2CCNC2=O)c2ccccc2n1 | -4.8 | 0.1 | 11.3 | 13.3 | -8.1
Cc1nn(-c2ccc(N3CCCCC3)nn2)c(C)c1CCC(=O)Nc1ccc(F)c(F)c1 | 13.9 | 0.0 | 55.0* | -4.0 | 59.6
CC(C)(C)c1ccc(OCCCC(=O)N2CCOCC2)cc1 | 14.4 | 0.0 | 66.4* | -4.4 | 44.2
CC(C)C#Cc1ccc2c(c1)O[C@@H](CN(C)Cc1ccccc1)[C@@H](C)CN([C@H](C)CO)S2(=O)=O | . | 0.3 | -0.9 | . | .
O=S(=O)(N[C@@H]1CC[C@H](CCn2cc(-c3ccccn3)nn2)O[C@H]1CO)c1cccc(Cl)c1 | . | -0.2 | -4.1 | . | .
CC1CC(C)CN(C(=O)COC(=O)c2ccc3c(c2)OCO3)C1 (stereo not drawn) | 18.3 | 0.5 | 7.2 | 0.7 | 24.2
CN1[C@@H]2Cn3c(ccc(-c4ccccc4)c3=O)[C@H]1[C@@H](C(=O)NCCc1ccccc1)[C@@H]2CO | . | 0.4 | 2.2 | . | .
COc1ccc(Nc2oc(-c3ccc(OC)cc3)nc2C#N)cc1 | 32.2* | 0.0 | . | 9.1 | .
COC(=O)c1sc(NC(=O)c2ccoc2C)nc1C | 9.8 | . | 48.9* | -9.4 | .
CN1CCSc2ccc(C(=O)Nc3cccc(F)c3)cc21 | 10.2 | -0.1 | 50.5* | 7.7 | 64.7
O=C(Nc1ccccc1F)N[C@@H]1CC[C@H](CCNC(=O)C2CCOCC2)O[C@@H]1CO | . | -0.2 | -4.2 | . | .
CC(=O)Nc1cccc(NC(=O)c2cc(-c3ccccn3)nc3ccc(Cl)cc23)c1 | -1.0 | 0.1 | -11.1 | 69.8* | -14.7
CO[C@H]1CN(C)C(=O)c2ccc(NC(=O)C3CCOCC3)cc2OC[C@@H](C)NC[C@H]1C | . | 0.1 | -1.9 | . | .
CCC(=O)N1CCc2nc(-c3ccccc3)sc2C1 | 13.2 | 0.0 | 46.3* | -2.0 | 84.0*
SMILES | Wnt bcat act | XiGFP reactiv | esBAF inh | Vif inh | MITF act
CO[C@@H]1CC[C@H]2CCN(C)C(=O)C[C@@H](c3ccccc3)CN(C)C(=O)c3cc(C#N)ccc3OC[C@H]1O2 | . | 0.0 | 3.7 | . | .
Nc1ccccc1C(=O)Nc1cccc2ccccc12 | 0.1 | 0.0 | 65.1* | -3.3 | .
COc1cc(C(=O)Nc2ccc(N(C)C)cc2)cc(OC)c1OC | . | . | 70.5* | . | 51.1
CCCNC(=O)c1cc2c(c(-c3cccc(-c4ccc(C#N)cc4)c3)n1)[C@H](CCO)N(C(=O)CC)C2 | . | -0.1 | . | . | .
N#C/C(=C\c1cccs1)C(=O)Nc1nccs1 | 56.0* | 0.0 | 119.2* | -26.0 | ?
O=C(Nc1cccc2ccccc12)c1ccc(F)cc1 | 7.2 | 0.0 | 35.1 | -6.3 | 18.8
CCOC(=O)/C(C#N)=C1/C=CN(c2ccccc2)C=N1 | 5.1 | . | 36.9 | -12.7 | 59.1
CC(=O)Nc1nonc1-c1nc2ccccc2n1C | -1.5 | 0.2 | -8.1 | 79.7* | 11.4
O=C(NNC(=O)OCc1ccccc1)OCc1ccccc1 | -2.1 | 0.2 | 24.5 | -0.2 | 21.1
COc1ccc(S(=O)(=O)N(C)C[C@@H]2Oc3c(NC(=O)C4CCOCC4)cccc3C(=O)N([C@@H](C)CO)C[C@H]2C)cc1 | . | -0.6 | -2.1 | . | .
